{"source": "ChEMBL document CHEMBL1122089", "about": "“Synthesis and biological activity of some very hydrophobic superagonist analogues of luteinizing hormone-releasing hormone” (1982)", "key": {"Rattus norvegicus [1]": {"species": "Rattus norvegicus", "test": "Suppression of estrus cyclicity in rat.", "assay_type": "functional", "in_short": "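Adult female Sprague-Dawley rats (~160 g), groups of 10, 14:10 light/dark, food and water ad libitum. Compound in 0.1% BSA-saline vehicle given sc twice daily (0800, 1630 h), 0.1 or 0.2 mL/injection, 14 consecutive days; at least four doses at 2-fold dilutions; vehicle and positive controls. Daily vaginal lavage; percent of rats in persistent diestrus from day 4 plotted against log dose; ED50 in µg/injection.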"}, "Rattus norvegicus [2]": {"species": "Rattus norvegicus", "test": "Suppression of estrus cyclicity in rat relative to [D-Trp6, ProNHEt9].", "assay_type": "functional"}}, "data": [{"smiles": "Cc1cc(C)c(C[C@@H](NC(=O)[C@H](Cc2ccc(O)cc2)NC(=O)[C@H](CO)NC(=O)[C@H](Cc2c[nH]c3ccccc23)NC(=O)[C@H](Cc2c[nH]cn2)NC(=O)[C@@H]2CCC(=O)N2)C(=O)N[C@@H](CC(C)C)C(=O)N[C@@H](CCCN=C(N)N)C(=O)N2CCC[C@H]2C(=O)NCC(N)=O)c(C)c1", "values": [{"measurement": "ED50", "setting": "Rattus norvegicus [1]", "value": 0.07, "unit": "µg"}, {"measurement": "Potency", "setting": "Rattus norvegicus [2]", "value": 2}]}, {"smiles": "CC(C)C[C@H](NC(=O)[C@@H](CC1CCCCC1)NC(=O)[C@H](Cc1ccc(O)cc1)NC(=O)[C@H](CO)NC(=O)[C@H](Cc1c[nH]c2ccccc12)NC(=O)[C@H](Cc1c[nH]cn1)NC(=O)[C@@H]1CCC(=O)N1)C(=O)N[C@@H](CCCN=C(N)N)C(=O)N1CCC[C@H]1C(=O)NCC(N)=O", "values": [{"measurement": "ED50", "setting": "Rattus norvegicus [1]", "value": 0.3, "unit": "µg"}, {"measurement": "Potency", "setting": "Rattus norvegicus [2]", "value": 0.5}]}, {"smiles": "CCNC(=O)[C@@H]1CCCN1C(=O)[C@H](CCCN=C(N)N)NC(=O)[C@H](CC(C)C)N(C)C(=O)[C@@H](Cc1ccc2ccccc2c1)NC(=O)[C@H](Cc1ccc(O)cc1)NC(=O)[C@H](CO)NC(=O)[C@H](Cc1c[nH]c2ccccc12)NC(=O)[C@H](Cc1c[nH]cn1)NC(=O)[C@@H]1CCC(=O)N1", "values": [{"measurement": "ED50", "setting": "Rattus norvegicus [1]", "value": 0.12, "unit": "µg"}, {"measurement": "Potency", "setting": "Rattus norvegicus [2]", "value": 1.8}]}, {"smiles": "CC(C)C[C@H](NC(=O)[C@@H](Cc1c2ccccc2cc2ccccc12)NC(=O)[C@H](Cc1ccc(O)cc1)NC(=O)[C@H](CO)NC(=O)[C@H](Cc1c[nH]c2ccccc12)NC(=O)[C@H](Cc1c[nH]cn1)NC(=O)[C@@H]1CCC(=O)N1)C(=O)N[C@@H](CCCN=C(N)N)C(=O)N1CCC[C@H]1C(=O)NCC(N)=O", "values": [{"measurement": "ED50", "setting": "Rattus norvegicus [1]", "value": 0.27, "unit": "µg"}, {"measurement": "Potency", "setting": "Rattus norvegicus [2]", "value": 0.5}]}, {"smiles": "Cc1cc(C)c(C[C@@H](NC(=O)[C@H](Cc2ccc(O)cc2)NC(=O)[C@H](CO)NC(=O)[C@H](Cc2c[nH]c3ccccc23)NC(=O)[C@H](Cc2c[nH]cn2)NC(=O)[C@@H]2CCC(=O)N2)C(=O)N(C)[C@@H](CC(C)C)C(=O)N[C@@H](CCCN=C(N)N)C(=O)N2CCC[C@H]2C(=O)NCC(N)=O)c(C)c1", "values": [{"measurement": "Potency", "setting": "Rattus norvegicus [2]", "value": 1.1}]}, {"smiles": "CC(C)C[C@H](NC(=O)[C@@H](Cc1ccc2ccccc2c1Br)NC(=O)[C@H](Cc1ccc(O)cc1)NC(=O)[C@H](CO)NC(=O)[C@H](Cc1c[nH]c2ccccc12)NC(=O)[C@H](Cc1c[nH]cn1)NC(=O)[C@@H]1CCC(=O)N1)C(=O)N[C@@H](CCCN=C(N)N)C(=O)N1CCC[C@H]1C(=O)NCC(N)=O", "values": [{"measurement": "ED50", "setting": "Rattus norvegicus [1]", "value": 0.15, "unit": "µg"}, {"measurement": "Potency", "setting": "Rattus norvegicus [2]", "value": 1}]}, {"smiles": "CCNC(=O)[C@@H]1CCCN1C(=O)[C@H](CCCN=C(N)N)NC(=O)[C@H](CC(C)C)NC(=O)[C@@H](Cc1ccc2ccccc2c1)NC(=O)[C@H](Cc1ccc(O)cc1)NC(=O)[C@H](CO)NC(=O)[C@H](Cc1c[nH]c2ccccc12)NC(=O)[C@H](Cc1c[nH]cn1)NC(=O)[C@@H]1CCC(=O)N1", "values": [{"measurement": "ED50", "setting": "Rattus norvegicus [1]", "value": 0.22, "unit": "µg"}, {"measurement": "Potency", "setting": "Rattus norvegicus [2]", "value": 0.9}]}, {"smiles": "COc1cc(C[C@@H](NC(=O)[C@H](Cc2ccc(O)cc2)NC(=O)[C@H](CO)NC(=O)[C@H](Cc2c[nH]c3ccccc23)NC(=O)[C@H](Cc2c[nH]cn2)NC(=O)[C@@H]2CCC(=O)N2)C(=O)N[C@@H](CC(C)C)C(=O)N[C@@H](CCCN=C(N)N)C(=O)N2CCC[C@H]2C(=O)NCC(N)=O)cc(OC)c1OC", "values": [{"measurement": "ED50", "setting": "Rattus norvegicus [1]", "value": 0.09, "unit": "µg"}, {"measurement": "Potency", "setting": "Rattus norvegicus [2]", "value": 1.4}]}, {"smiles": "CCNC(=O)[C@@H]1CCCN1C(=O)[C@H](CCCN=C(N)N)NC(=O)[C@H](CC(C)C)NC(=O)[C@@H](CC(c1ccccc1)c1ccccc1)NC(=O)[C@H](Cc1ccc(O)cc1)NC(=O)[C@H](CO)NC(=O)[C@H](Cc1c[nH]c2ccccc12)NC(=O)[C@H](Cc1c[nH]cn1)NC(=O)[C@@H]1CCC(=O)N1", "values": [{"measurement": "ED50", "setting": "Rattus norvegicus [1]", "value": 0.11, "unit": "µg"}, {"measurement": "Potency", "setting": "Rattus norvegicus [2]", "value": 0.9}]}, {"smiles": "CCNC(=O)[C@@H]1CCCN1C(=O)[C@H](CCCN=C(N)N)NC(=O)[C@H](CC(C)C)NC(=O)[C@@H](Cc1ccc2ccccc2c1)NC(=O)[C@H](Cc1ccc(O)cc1)NC(=O)[C@H](CO)NC(=O)[C@H](Cc1cccc2ccccc12)NC(=O)[C@H](Cc1c[nH]cn1)NC(=O)[C@@H]1CCC(=O)N1", "values": [{"measurement": "ED50", "setting": "Rattus norvegicus [1]", "value": 0.16, "unit": "µg"}, {"measurement": "Potency", "setting": "Rattus norvegicus [2]", "value": 0.9}]}, {"smiles": "CC(C)C[C@H](NC(=O)[C@@H](Cc1ccc(C(F)(F)F)cc1)NC(=O)[C@H](Cc1ccc(O)cc1)NC(=O)[C@H](CO)NC(=O)[C@H](Cc1c[nH]c2ccccc12)NC(=O)[C@H](Cc1c[nH]cn1)NC(=O)[C@@H]1CCC(=O)N1)C(=O)N[C@@H](CCCN=C(N)N)C(=O)N1CCC[C@H]1C(=O)NCC(N)=O", "values": [{"measurement": "ED50", "setting": "Rattus norvegicus [1]", "value": 0.11, "unit": "µg"}, {"measurement": "Potency", "setting": "Rattus norvegicus [2]", "value": 1.4}]}, {"smiles": "CC(C)C[C@H](NC(=O)[C@@H](Cc1ccc(-c2ccccc2)cc1)NC(=O)[C@H](Cc1ccc(O)cc1)NC(=O)[C@H](CO)NC(=O)[C@H](Cc1c[nH]c2ccccc12)NC(=O)[C@H](Cc1c[nH]cn1)NC(=O)[C@@H]1CCC(=O)N1)C(=O)N[C@@H](CCCN=C(N)N)C(=O)N1CCC[C@H]1C(=O)NCC(N)=O", "values": [{"measurement": "Potency", "setting": "Rattus norvegicus [2]", "value": 1.4}]}, {"smiles": "CC(C)C[C@H](NC(=O)[C@@H](Cc1ccc2ccccc2c1)NC(=O)[C@H](Cc1ccc(O)cc1)NC(=O)[C@H](CO)NC(=O)[C@H](Cc1c[nH]c2ccccc12)NC(=O)[C@H](Cc1c[nH]cn1)NC(=O)[C@@H]1CCC(=O)N1)C(=O)N[C@@H](CCCN=C(N)N)C(=O)N1CCC[C@H]1C(=O)NCC(N)=O", "values": [{"measurement": "ED50", "setting": "Rattus norvegicus [1]", "value": 0.07, "unit": "µg"}, {"measurement": "Potency", "setting": "Rattus norvegicus [2]", "value": 1.9}]}, {"smiles": "CC(C)C[C@H](NC(=O)[C@@H](Cc1c(F)c(F)c(F)c(F)c1F)NC(=O)[C@H](Cc1ccc(O)cc1)NC(=O)[C@H](CO)NC(=O)[C@H](Cc1c[nH]c2ccccc12)NC(=O)[C@H](Cc1c[nH]cn1)NC(=O)[C@@H]1CCC(=O)N1)C(=O)N[C@@H](CCCN=C(N)N)C(=O)N1CCC[C@H]1C(=O)NCC(N)=O", "values": [{"measurement": "ED50", "setting": "Rattus norvegicus [1]", "value": 0.12, "unit": "µg"}, {"measurement": "Potency", "setting": "Rattus norvegicus [2]", "value": 1.2}]}, {"smiles": "CCNC(=O)[C@@H]1CCCN1C(=O)[C@H](CCCN=C(N)N)NC(=O)[C@H](CC(C)C)NC(=O)[C@@H](Cc1c[nH]c2ccccc12)NC(=O)[C@H](Cc1ccc(O)cc1)NC(=O)[C@H](CO)NC(=O)[C@H](Cc1c[nH]c2ccccc12)NC(=O)[C@H](Cc1c[nH]cn1)NC(=O)[C@@H]1CCC(=O)N1", "values": [{"measurement": "ED50", "setting": "Rattus norvegicus [1]", "value": 0.14, "unit": "µg"}, {"measurement": "Potency", "setting": "Rattus norvegicus [2]", "value": 1}]}]}
